Laboratory results published in PubChem BioAssay AID602228 (Southern Research Specialized Biocontainment Screening …, 2012).
Inconclusive results are not listed. The source made the active and inactive calls.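 Rule for the calls: active = viability below 80% at one or more tested concentrations; inconclusive = replicate runs disagree on the 80% viability cutoff; inactive = viability above 80% at every tested concentration.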

What was measured:
[1] = tested on: Vero E6 viability, CellTiter-Glo luminescence, 72 h; experiment: Vero E6 cell cytotoxicity, dose response, cytotoxicity control for PfM1AAP inhibitor project, set 2 (AID 602228)
Outline: (§1)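 Assay system: Vero E6 cell line / Medium: E-MEM plus 10% FBS / Doses: 10 concentrations, 2-fold dilution steps / Times: 72 h treatment at 37 °C / Measured by: CellTiter-Glo ATP luminescence / Read-out basis: % viability and CC50 from 4-parameter curve / Benchmarks: vehicle-treated cell wells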

[2] = as above; settings: Vero E6 viability, CellTiter-Glo luminescence, 72 h; at 50 µM (top of the series)
Outline: as §1

## O=C(NCc1ccc(Cl)cc1)C1CCN(S(=O)(=O)c2ccc(Br)s2)CC1
[1]
  CC50: 17.7 µM

## CC[C@H](C)[C@H](NS(=O)(=O)c1ccc(Br)s1)C(=O)NCc1ccc2c(c1)OCO2
[2]
  viability: 95.3% (inactive)

## O=C(NCc1ccccc1)C1CCN(S(=O)(=O)c2ccc(Br)s2)CC1
[1]
  CC50: 47.4 µM

## O=C(NCc1ccc2c(c1)OCO2)C1CCN(S(=O)(=O)c2ccc(Br)s2)CC1
[2]
  viability: 89.3% (inactive)

## O=C(NCc1ccc(F)cc1)C1CCN(S(=O)(=O)c2ccc(Br)s2)CC1
[1]
  CC50: 39.6 µM
